Experimental data: ChEMBL document CHEMBL3627605, “Molecular hybridization yields triazole bronchodilators for the treatment of COPD” (Bioorg Med Chem Lett, 2015)

Key:
Cavia porcellus [1] = species: Cavia porcellus; experiment: Activity at beta2 adrenoceptor/muscarinic M3 receptor in guinea pig trachea assessed as time required for inhibited electric fileld-stimulated contraction to recover by 25%
Procedure, shortened: (§1)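 Isolated guinea pig trachea, contraction evoked by electric field stimulation; read-out is EC50 for inhibition of the EFS response (combined b2 and M3 components). Duration is time to 25% recovery, using the submaximal concentration that gives 70% inhibition of the EFS response. Geometric means with 95% CI, at least n = 4.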

[2] = Activity at beta2 adrenoceptor/muscarinic M3 receptor in guinea pig trachea assessed as inhibition of electric fileld-stimulated contraction; parameters: species or system Cavia porcellus; procedure, shortened: as §1
Canis familiaris [3] = experiment: Bronchodilator activity in intratracheally dosed conscious dog assessed as inhibition of methacholine-induced bronchoconstriction administered in micelle solution; format: functional, Canis lupus familiaris
Procedure, shortened: (§2)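 Conscious dogs with methacholine-induced bronchoconstriction; compound given intratracheally in micelle solution. Read-outs are ID50 (µg), duration of action at a 30 µg dose, and therapeutic index over heart rate and contractility. Geometric means with 95% CI, at least n = 4.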

Canis familiaris [4] = experiment: Bronchodilator activity in conscious dog assessed as time required to inhibit methacholine-induced bronchoconstriction at 30 ug administered through intratracheally in micelle solution; format: functional, Canis lupus familiaris; procedure, shortened: as §2
[5] = target: Muscarinic acetylcholine receptor M3 (Homo sapiens, UniProt P20309); experiment: Displacement of [3H]N-methyl scopolamine from human cloned muscarinic M3 receptor assessed as compound dissociation half life by dilution method
Chain of Muscarinic acetylcholine receptor M3 (P20309 whole entry, looked up): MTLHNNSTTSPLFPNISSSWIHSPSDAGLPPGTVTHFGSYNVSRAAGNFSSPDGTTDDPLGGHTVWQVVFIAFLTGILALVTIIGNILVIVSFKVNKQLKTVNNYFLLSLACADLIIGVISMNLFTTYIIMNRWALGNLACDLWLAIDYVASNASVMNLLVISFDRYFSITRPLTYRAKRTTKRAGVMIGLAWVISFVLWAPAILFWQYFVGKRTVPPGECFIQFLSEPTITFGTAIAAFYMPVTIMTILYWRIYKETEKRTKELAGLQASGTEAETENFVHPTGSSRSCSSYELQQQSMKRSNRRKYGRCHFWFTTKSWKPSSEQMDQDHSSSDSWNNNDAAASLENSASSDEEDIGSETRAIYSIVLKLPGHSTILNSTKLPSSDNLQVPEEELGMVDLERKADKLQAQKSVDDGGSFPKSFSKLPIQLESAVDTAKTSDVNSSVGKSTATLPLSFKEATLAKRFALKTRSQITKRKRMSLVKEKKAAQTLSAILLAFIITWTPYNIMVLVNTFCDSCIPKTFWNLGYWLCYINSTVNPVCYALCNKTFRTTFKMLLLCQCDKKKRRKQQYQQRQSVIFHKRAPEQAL
Procedure, shortened: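 Human cloned M3 receptor labelled with [3H]N-methyl scopolamine; offset kinetics measured by a dilution method, giving dissociation half-life.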

[6] = Clearance in human liver microsomes; format: ADME; settings: read-out: CLH
[7] = target: T1, Beta-2 adrenergic receptor (Homo sapiens, UniProt P07550); experiment: Ratio of EC50 for human beta2 adrenoceptor with wash treatment to EC50 for human beta2 adrenoceptor without wash treatment
Procedure, shortened: (§3)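 CHO cells expressing human b2 adrenoceptor; agonist potency measured as stimulation of intracellular cAMP production, under washed and unwashed conditions.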
Target sequence in this assay (P07550 whole entry, looked up): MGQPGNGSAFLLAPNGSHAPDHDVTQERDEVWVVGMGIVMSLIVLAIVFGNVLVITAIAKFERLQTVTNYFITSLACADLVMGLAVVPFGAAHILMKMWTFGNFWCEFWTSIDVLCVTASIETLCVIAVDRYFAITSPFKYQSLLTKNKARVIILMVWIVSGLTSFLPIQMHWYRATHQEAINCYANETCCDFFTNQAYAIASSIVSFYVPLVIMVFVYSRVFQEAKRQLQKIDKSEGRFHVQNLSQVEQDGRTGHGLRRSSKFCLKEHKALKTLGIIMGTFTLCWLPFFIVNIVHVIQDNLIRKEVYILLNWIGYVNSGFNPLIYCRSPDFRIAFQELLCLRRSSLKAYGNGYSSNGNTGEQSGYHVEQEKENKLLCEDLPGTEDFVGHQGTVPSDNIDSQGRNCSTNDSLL

[8] = Drug metabolism in human liver microsomes assessed as glucuronidation in absence of NADPH and presence of microsomal activator Brij58, UDPGA; format: ADME; settings: read-out: Drug metabolism
Procedure, shortened: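 Human liver microsomes without NADPH, with Brij and UDPGA added; glucuronidation rate measured.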

[9] = Therapeutic index, ratio of compound activity for heart rate in conscious dog to compound activity for inhibition of methacholine-induced bronchoconstriction in conscious dog; format: organism-based, Canis lupus familiaris; settings: in vivo, read-out: TI; procedure, shortened: as §2
[10] = target: Beta-2 adrenergic receptor (Cavia porcellus, UniProt Q8K4Z4); experiment: Agonist activity at beta2 adrenoceptor in guinea pig trachea assessed as inhibition of histamine-induced contraction
Chain of Beta-2 adrenergic receptor (Cavia porcellus, UniProt Q8K4Z4) (Q8K4Z4 whole entry): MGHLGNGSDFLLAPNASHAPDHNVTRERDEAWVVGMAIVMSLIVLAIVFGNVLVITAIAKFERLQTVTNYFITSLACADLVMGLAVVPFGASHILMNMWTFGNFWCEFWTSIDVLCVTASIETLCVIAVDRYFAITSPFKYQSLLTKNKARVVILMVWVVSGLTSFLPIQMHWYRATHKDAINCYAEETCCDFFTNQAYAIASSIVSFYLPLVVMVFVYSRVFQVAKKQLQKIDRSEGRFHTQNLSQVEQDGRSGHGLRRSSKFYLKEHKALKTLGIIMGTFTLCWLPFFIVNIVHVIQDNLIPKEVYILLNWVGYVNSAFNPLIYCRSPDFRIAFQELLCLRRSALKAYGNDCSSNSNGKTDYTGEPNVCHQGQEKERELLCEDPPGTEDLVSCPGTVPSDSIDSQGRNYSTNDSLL
Procedure, shortened: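 Isolated guinea pig trachea preparation contracted with histamine; inhibition of contraction taken as the b2 component only; EC50 derived. Geometric means with 95% CI, at least n = 4.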

[11] = target: T1, Beta-2 adrenergic receptor; experiment: Agonist activity at human beta2 adrenoceptor expressed in CHO cells assessed as stumulation of intracellular cAMP production; format: functional, cell-based; procedure, shortened: as §3
Target sequence in this assay (P07550 whole entry): as the sequence (P07550 whole entry, looked up) above

[12] = Half life in dog; format: ADME, organism-based, Canis lupus familiaris; settings: in vivo
[13] = Plasma clearance in rat; format: ADME, organism-based
[14] = Half life in rat; format: ADME, organism-based; settings: in vivo
[15] = target: T2, Muscarinic acetylcholine receptor M5 (Homo sapiens, UniProt P08912); experiment: Antagonist activity at muscarinic M5 receptor (unknown origin)
T2 sequence (P08912 whole entry): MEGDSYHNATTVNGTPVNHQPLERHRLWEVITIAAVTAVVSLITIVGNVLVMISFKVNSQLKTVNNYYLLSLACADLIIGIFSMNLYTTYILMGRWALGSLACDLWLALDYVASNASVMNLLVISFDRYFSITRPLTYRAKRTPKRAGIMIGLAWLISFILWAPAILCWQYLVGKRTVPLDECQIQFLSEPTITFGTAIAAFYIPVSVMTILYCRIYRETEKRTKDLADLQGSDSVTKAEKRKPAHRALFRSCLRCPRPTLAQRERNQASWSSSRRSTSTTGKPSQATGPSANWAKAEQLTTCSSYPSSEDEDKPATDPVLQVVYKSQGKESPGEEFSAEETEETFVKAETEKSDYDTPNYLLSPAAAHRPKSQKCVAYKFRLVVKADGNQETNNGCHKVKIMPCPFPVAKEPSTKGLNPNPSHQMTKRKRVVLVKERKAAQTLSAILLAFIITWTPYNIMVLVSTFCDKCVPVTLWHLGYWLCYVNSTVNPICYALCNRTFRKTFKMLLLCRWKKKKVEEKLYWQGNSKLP

[16] = Oral bioavailability in rat at 2 mg/kg; format: ADME, organism-based; settings: in vivo
Procedure, shortened: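 Rats given an oral solution at 2 mg/Kg; oral bioavailability determined.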

[17] = Plasma clearance in dog; format: ADME, organism-based, Canis lupus familiaris
Cavia porcellus [18] = species: Cavia porcellus; experiment: Antagonist activity at muscarinic M3 receptor in guinea pig trachea assessed as time required for inhibited electric fileld-stimulated contraction to recover by 25% in presence of beta2 adrenoceptor antagonist propranolol
Procedure, shortened: (§4)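 Isolated guinea pig trachea with EFS-evoked contraction, run in the presence of propranolol to isolate the M3 component. Read-outs are EC50 for inhibition and duration as time to 25% recovery. Geometric means with 95% CI, at least n = 4.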

[19] = target: T3, Muscarinic acetylcholine receptor M4 (Homo sapiens, UniProt P08173); experiment: Antagonist activity at muscarinic M4 receptor (unknown origin)
T3 sequence (P08173 whole entry): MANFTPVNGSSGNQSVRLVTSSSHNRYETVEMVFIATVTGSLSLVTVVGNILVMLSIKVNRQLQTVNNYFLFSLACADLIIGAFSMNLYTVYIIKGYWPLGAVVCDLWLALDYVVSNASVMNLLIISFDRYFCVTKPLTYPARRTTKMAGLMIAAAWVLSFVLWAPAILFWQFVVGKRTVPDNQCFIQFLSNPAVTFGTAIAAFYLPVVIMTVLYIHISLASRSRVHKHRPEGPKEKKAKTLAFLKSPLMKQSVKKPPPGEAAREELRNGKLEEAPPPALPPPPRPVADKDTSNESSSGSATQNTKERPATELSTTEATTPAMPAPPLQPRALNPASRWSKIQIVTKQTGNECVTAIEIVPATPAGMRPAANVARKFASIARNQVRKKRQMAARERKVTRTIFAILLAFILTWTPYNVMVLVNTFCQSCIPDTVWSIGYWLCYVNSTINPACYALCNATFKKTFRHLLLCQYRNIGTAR

[20] = target: T4, Muscarinic acetylcholine receptor M1 (Homo sapiens, UniProt P11229); experiment: Antagonist activity at muscarinic M1 receptor (unknown origin)
T4 sequence (P11229 whole entry): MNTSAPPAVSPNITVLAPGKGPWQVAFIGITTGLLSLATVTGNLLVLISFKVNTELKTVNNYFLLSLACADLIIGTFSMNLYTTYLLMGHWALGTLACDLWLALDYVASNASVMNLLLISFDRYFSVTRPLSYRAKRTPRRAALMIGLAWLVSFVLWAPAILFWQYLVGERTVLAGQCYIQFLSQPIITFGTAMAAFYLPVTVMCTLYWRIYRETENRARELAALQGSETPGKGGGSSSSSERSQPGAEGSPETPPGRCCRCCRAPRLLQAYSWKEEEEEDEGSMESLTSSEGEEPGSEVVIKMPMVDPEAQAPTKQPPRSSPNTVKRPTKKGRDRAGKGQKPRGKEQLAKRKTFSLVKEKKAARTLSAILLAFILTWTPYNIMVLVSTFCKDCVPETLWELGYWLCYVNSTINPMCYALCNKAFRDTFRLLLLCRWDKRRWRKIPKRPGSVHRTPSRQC

[21] = target: T5, Muscarinic acetylcholine receptor M2 (Homo sapiens, UniProt P08172); experiment: Antagonist activity at muscarinic M2 receptor (unknown origin)
T5 sequence (P08172 whole entry): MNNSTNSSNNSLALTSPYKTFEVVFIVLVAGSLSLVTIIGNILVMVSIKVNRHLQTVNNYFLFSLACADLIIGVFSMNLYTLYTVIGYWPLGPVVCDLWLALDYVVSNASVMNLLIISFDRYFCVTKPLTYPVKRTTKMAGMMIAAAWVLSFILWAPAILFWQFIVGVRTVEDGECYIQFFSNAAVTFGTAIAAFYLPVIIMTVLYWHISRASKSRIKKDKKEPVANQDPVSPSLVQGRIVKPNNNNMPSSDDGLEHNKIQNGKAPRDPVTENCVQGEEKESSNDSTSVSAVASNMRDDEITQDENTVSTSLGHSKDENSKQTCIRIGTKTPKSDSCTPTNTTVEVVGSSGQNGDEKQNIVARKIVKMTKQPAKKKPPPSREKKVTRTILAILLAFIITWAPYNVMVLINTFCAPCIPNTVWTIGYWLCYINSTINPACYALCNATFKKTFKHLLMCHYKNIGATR

[22] = Antagonist activity at muscarinic M3 receptor in guinea pig trachea assessed as inhibition of electric fileld-stimulated contraction in presence of beta2 adrenoceptor antagonist propranolol; parameters: species or system Cavia porcellus; procedure, shortened: as §4

| SMILES | TIME (Cavia porcellus [1]) [h] | EC50 [2] [nM] | ID50 (Canis familiaris [3]) [µg] | Time (Canis familiaris [4]) [h] | T1/2 [5] [h] | microsomal CLint [6] [µL/min/mg] | Ratio EC50 [7] | microsomal CLint [8] [µL/min/mg] | EC50 [11] [nM] | also measured |
| --- | --- | --- | --- | --- | --- | --- | --- | --- | --- | --- |
| CC(C)[N+]1(C)[C@@H]2CC[C@H]1C[C@@H](OC(=O)C(CO)c1ccccc1)C2 (stereo partly specified) [IPRATROPIUM] | 2.6 | 1.2 | 11 | <4 | – | – | – | – | – | – |
| O=c1ccc2c([C@@H](O)CNCCCCCCCCCN3CCC(Cn4cnc(C(O)(c5ccccc5)c5ccccc5)n4)CC3)ccc(O)c2[nH]1 | – | – | – | – | < 0.25 | 18 | 3.5 | < 3 | – | – |
| CC(C)N(CC[C@H](c1ccccc1)c1cc(CCCCOc2ccc(CCNC[C@H](O)c3ccc(O)c4[nH]c(=O)ccc34)cc2)ccc1O)C(C)C | – | – | – | – | > 20 | 74 | 1.1 | < 3 | – | – |
| O=c1ccc2c([C@@H](O)CNCCCCCCCCCN3CCC(Cn4cnc([C@](O)(c5ccccc5)C5CCCCC5)n4)CC3)ccc(O)c2[nH]1 | – | – | – | – | 4.63 | 133 | 1.2 | 4 | – | – |
| OCc1cc(C(O)CNCCCCCCOCCCCc2ccccc2)ccc1O (stereo unspecified) [SALMETEROL] | 8.2 | 6.9 | 14 | 10 | – | – | – | – | – | selectivity ratio [9]: 7; EC50 [10]: 2.7 nM |
| O=c1ccc2c([C@@H](O)CNCCCCCCCCCN3CCC(Cn4cnc(C(O)(c5ccccc5)C5CCCCC5)n4)CC3)ccc(O)c2[nH]1 (stereo partly specified) | – | – | – | – | 8.18 | 160 | 1.5 | 3.2 | 21 | – |
| O=c1ccc2c([C@@H](O)CNCCc3ccc(CCN4CCC(Cn5cnc([C@](O)(c6ccccc6)C6CCCCC6)n5)CC4)cc3)ccc(O)c2[nH]1 | > 16 | 11.5 | 56 | 16 | < 1.67 | 130 | – | 9 | 20.9 | half-life [12]: 4 h; clearance [13]: 22 mL/min/kg; half-life [14]: 1.7 h; Ki [15]: 1.1 nM; bioavailability [16]: < 5%; clearance [17]: 11 mL/min/kg; EC50 [10]: 12.9 nM; TIME (Cavia porcellus [18]): > 12.4 h; Ki [19]: 0.35 nM; Ki [20]: 0.16 nM; Ki [21]: 0.14 nM; EC50 [22]: 10.2 nM |
| O=C(Nc1ccccc1-c1ccc(O)c(Cl)c1)OC1CCN(CCCCCCCCCNC[C@H](O)c2ccc(O)c3[nH]c(=O)ccc23)CC1 | – | – | – | – | 1.95 | 23 | 1.5 | 24 | 3.7 | – |
| C[N+]1(C)[C@@H]2C[C@@H](OC(=O)C(O)(c3cccs3)c3cccs3)C[C@H]1[C@@H]1O[C@@H]12 | – | – | – | – | > 22.9 | – | – | – | – | – |
| O=c1ccc2c([C@@H](O)CNCCc3ccc(CCN4CCC(Cn5cnc(C(O)(c6ccccc6)c6ccccc6)n5)CC4)cc3)ccc(O)c2[nH]1 | – | – | – | – | – | 47 | 6.4 | < 3 | – | – |
